ChEMBL document CHEMBL3526002, “Tissue distribution and identification of radioactivity components at elimination phase after oral administration of [¹⁴C]CS-1036, an α-amylase inhibitor, to rats” (Drug Metab Dispos, 2013)

What was measured:
Conditions in all cases: in vivo; call rule not given here
[1] = test system: Large intestine; test: Drug uptake in albino F344/DuCrlCrlj rat large intestine assessed as ng equivalent of CS-1036 at 5 mg/kg, po after 24 hrs by liquid scintillation counting; assay type: ADME, organism-based; design: dose 5 mg/kg, dosed compound name [14C]CS-1036, route oral
[2] = test system: Plasma; test: Drug uptake in albino F344/DuCrlCrlj rat plasma at 5 mg/kg, po after 8 hrs by liquid scintillation counting; assay type: ADME, organism-based; design: dose 5 mg/kg, dosed compound name [14C]CS-1036, route oral
[3] = test system: Liver; test: Drug uptake in albino F344/DuCrlCrlj rat liver at 5 mg/kg, po after 168 hrs by liquid scintillation counting; assay type: ADME, organism-based; design: dose 5 mg/kg, dosed compound name [14C]CS-1036, route oral
[4] = Drug uptake in albino F344/DuCrlCrlj rat fat assessed as ng equivalent of CS-1036 at 5 mg/kg, po after 168 hrs by liquid scintillation counting; assay type: ADME, organism-based, Adipose tissue; design: dose 5 mg/kg, dosed compound name [14C]CS-1036, route oral
How it was run: (§1)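 Male F344/DuCrlCrlj rats (bought at 7 weeks, acclimatized 5–6 days; 159–167 g; n = 3 per time point) received a single oral dose of [14C]CS-1036 at 5 mg/kg. White adipose tissue was collected after abdominal aortic bleeding at 1, 4, 8, 24, 72, 168 or 336 h. Samples were counted by LSC with external-standard efficiency correction. Results were converted to ng equivalents per g from specific activity and sample weight.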

[5] = test system: Heart; test: Drug uptake in albino F344/DuCrlCrlj rat heart at 5 mg/kg, po after 8 hrs by liquid scintillation counting; assay type: ADME, organism-based; design: dose 5 mg/kg, dosed compound name [14C]CS-1036, route oral
[6] = test system: Cerebrum; test: Drug uptake in albino F344/DuCrlCrlj rat cerebrum assessed as ng equivalent of CS-1036 at 5 mg/kg, po after 168 hrs by liquid scintillation counting; assay type: ADME, organism-based; design: dose 5 mg/kg, dosed compound name [14C]CS-1036, route oral
How it was run: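 Single oral [14C]CS-1036 at 5 mg/kg was given to male rats (159–167 g; n = 3). Cerebrum was collected after aortic bleeding at 1, 4, 8, 24, 72, 168 or 336 h, weighed, and homogenized in 2 volumes of saline. A 0.5 ml aliquot was solubilized in Soluene-350 and counted by LSC with external-standard correction. Results are in ng equivalent/g tissue from specific activity and sample weight.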

[7] = test system: Cerebellum; test: Drug uptake in albino F344/DuCrlCrlj rat cerebellum assessed as ng equivalent of CS-1036 at 5 mg/kg, po after 168 hrs by liquid scintillation counting; assay type: ADME, organism-based; design: dose 5 mg/kg, dosed compound name [14C]CS-1036, route oral
[8] = Drug uptake in albino F344/DuCrlCrlj rat urinary bladder assessed as ng equivalent of CS-1036 at 5 mg/kg, po after 72 hrs by liquid scintillation counting; assay type: ADME, organism-based; design: dose 5 mg/kg, dosed compound name [14C]CS-1036, route oral
[9] = Drug uptake in albino F344/DuCrlCrlj rat brown fat assessed as ng equivalent of CS-1036 at 5 mg/kg, po after 4 hrs by liquid scintillation counting; assay type: ADME, organism-based, Brown adipose tissue; design: dose 5 mg/kg, dosed compound name [14C]CS-1036, route oral
[10] = test system: Cerebellum; test: Drug uptake in albino F344/DuCrlCrlj rat cerebellum assessed as ng equivalent of CS-1036 at 5 mg/kg, po after 8 hrs by liquid scintillation counting; assay type: ADME, organism-based; design: dose 5 mg/kg, dosed compound name [14C]CS-1036, route oral
[11] = test system: Spleen; test: Drug uptake in albino F344/DuCrlCrlj rat spleen assessed as ng equivalent of CS-1036 at 5 mg/kg, po after 24 hrs by liquid scintillation counting; assay type: ADME, organism-based; design: dose 5 mg/kg, dosed compound name [14C]CS-1036, route oral
[12] = test system: Heart; test: Drug uptake in albino F344/DuCrlCrlj rat heart at 5 mg/kg, po after 4 hrs by liquid scintillation counting; assay type: ADME, organism-based; design: dose 5 mg/kg, dosed compound name [14C]CS-1036, route oral
[13] = test system: Large intestine; test: Drug uptake in albino F344/DuCrlCrlj rat large intestine at 5 mg/kg, po after 24 hrs by liquid scintillation counting; assay type: ADME, organism-based; design: dose 5 mg/kg, dosed compound name [14C]CS-1036, route oral
[14] = Drug uptake in albino F344/DuCrlCrlj rat brown fat assessed as ng equivalent of CS-1036 at 5 mg/kg, po after 72 hrs by liquid scintillation counting; assay type: ADME, organism-based, Brown adipose tissue; design: dose 5 mg/kg, dosed compound name [14C]CS-1036, route oral
[15] = test system: Aorta; test: Drug uptake in albino F344/DuCrlCrlj rat aorta assessed as ng equivalent of CS-1036 at 5 mg/kg, po after 336 hrs by liquid scintillation counting; assay type: ADME, organism-based; design: dose 5 mg/kg, dosed compound name [14C]CS-1036, route oral
[16] = test system: Thymus; test: Drug uptake in albino F344/DuCrlCrlj rat thymus assessed as ng equivalent of CS-1036 at 5 mg/kg, po after 4 hrs by liquid scintillation counting; assay type: ADME, organism-based; design: dose 5 mg/kg, dosed compound name [14C]CS-1036, route oral
[17] = test system: Plasma; test: Drug uptake in albino F344/DuCrlCrlj rat plasma at 5 mg/kg, po after 4 hrs by liquid scintillation counting; assay type: ADME, organism-based; design: dose 5 mg/kg, dosed compound name [14C]CS-1036, route oral
[18] = Drug uptake in albino F344/DuCrlCrlj rat brown fat at 5 mg/kg, po after 24 hrs by liquid scintillation counting; assay type: ADME, organism-based, Brown adipose tissue; design: dose 5 mg/kg, dosed compound name [14C]CS-1036, route oral
[19] = test system: Thymus; test: Drug uptake in albino F344/DuCrlCrlj rat thymus assessed as ng equivalent of CS-1036 at 5 mg/kg, po after 1 hr by liquid scintillation counting; assay type: ADME, organism-based; design: dose 5 mg/kg, dosed compound name [14C]CS-1036, route oral
[20] = test system: Plasma; test: Drug uptake in albino F344/DuCrlCrlj rat plasma at 10 mg/kg, po after 8 to 72 hrs by liquid scintillation counting; assay type: ADME, organism-based; design: dose 10 mg/kg, dosed compound name [14C]CS-1036, route oral
[21] = test system: Blood; test: Drug uptake in albino F344/DuCrlCrlj rat blood at 5 mg/kg, po after 72 hrs by liquid scintillation counting; assay type: ADME, organism-based; design: dose 5 mg/kg, dosed compound name [14C]CS-1036, route oral
How it was run: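 Male rats (159–167 g; n = 3) received a single oral dose of [14C]CS-1036 at 5 mg/kg. Blood was drawn from the abdominal aorta at 1, 4, 8, 24, 72, 168 and 336 h. Radioactivity was counted by LSC with external-standard efficiency correction. Results are expressed as ng equivalent/ml from the specific activity and sample volume; mean + S.D.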

[22] = test system: Blood; test: Drug uptake in albino F344/DuCrlCrlj rat blood at 5 mg/kg, po after 1 hr by liquid scintillation counting; assay type: ADME, organism-based; design: dose 5 mg/kg, dosed compound name [14C]CS-1036, route oral
How it was run: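 Male F344/DuCrlCrlj rats (159–167 g; n = 3 per time point) received a single oral dose of [14C]CS-1036 at 5 mg/kg. Blood was taken from the abdominal aorta at 1, 4, 8, 24, 72, 168 and 336 h. Radioactivity was counted by LSC with external-standard efficiency correction. Results were converted to ng equivalent of CS-1036/ml using specific activity and sample volume, and reported as mean + S.D.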

[23] = Drug uptake in albino F344/DuCrlCrlj rat skeletal muscle assessed as ng equivalent of CS-1036 at 5 mg/kg, po after 336 hrs by liquid scintillation counting; assay type: ADME, organism-based, Muscle tissue; design: dose 5 mg/kg, dosed compound name [14C]CS-1036, route oral
[24] = Drug uptake in albino F344/DuCrlCrlj rat epididymis at 5 mg/kg, po after 24 hrs by liquid scintillation counting; assay type: ADME, organism-based; design: dose 5 mg/kg, dosed compound name [14C]CS-1036, route oral
[25] = Drug uptake in albino F344/DuCrlCrlj rat thyroid gland at 5 mg/kg, po after 336 hrs by liquid scintillation counting; assay type: ADME, organism-based; design: dose 5 mg/kg, dosed compound name [14C]CS-1036, route oral
[26] = test system: Thymus; test: Drug uptake in albino F344/DuCrlCrlj rat thymus at 5 mg/kg, po after 1 hr by liquid scintillation counting; assay type: ADME, organism-based; design: dose 5 mg/kg, dosed compound name [14C]CS-1036, route oral
[27] = test system: Spleen; test: Drug uptake in albino F344/DuCrlCrlj rat spleen assessed as ng equivalent of CS-1036 at 5 mg/kg, po after 8 hrs by liquid scintillation counting; assay type: ADME, organism-based; design: dose 5 mg/kg, dosed compound name [14C]CS-1036, route oral
[28] = Drug uptake in albino F344/DuCrlCrlj rat brown fat at 5 mg/kg, po after 4 hrs by liquid scintillation counting; assay type: ADME, organism-based, Brown adipose tissue; design: dose 5 mg/kg, dosed compound name [14C]CS-1036, route oral
[29] = Drug uptake in albino F344/DuCrlCrlj rat mandibular gland at 5 mg/kg, po after 4 hrs by liquid scintillation counting; assay type: ADME, organism-based; design: dose 5 mg/kg, dosed compound name [14C]CS-1036, route oral
[30] = Drug uptake in albino F344/DuCrlCrlj rat fat at 5 mg/kg, po after 168 hrs by liquid scintillation counting; assay type: ADME, organism-based, Adipose tissue; design: dose 5 mg/kg, dosed compound name [14C]CS-1036, route oral; how it was run: as §1
[31] = test system: Spleen; test: Drug uptake in albino F344/DuCrlCrlj rat spleen at 5 mg/kg, po after 1 hr by liquid scintillation counting; assay type: ADME, organism-based; design: dose 5 mg/kg, dosed compound name [14C]CS-1036, route oral
[32] = test system: Cerebellum; test: Drug uptake in albino F344/DuCrlCrlj rat cerebellum at 5 mg/kg, po after 8 hrs by liquid scintillation counting; assay type: ADME, organism-based; design: dose 5 mg/kg, dosed compound name [14C]CS-1036, route oral

Radiolabel recovery [1]: 138 ngequiv/g
Radiolabel recovery [2]: 27.7 ngequiv/ml
Radiolabel recovery [3]: 14.3 ngequiv/g
Radiolabel recovery [4]: 64 ngequiv/g
Radiolabel recovery [5]: 27.2 ngequiv/g
Radiolabel recovery [6]: 3.11 ngequiv/g
Radiolabel recovery [7]: 3.37 ngequiv/g
Radiolabel recovery [8]: 6.8 ngequiv/g
Radiolabel recovery [9]: 2.5 ngequiv/g
Radiolabel recovery [10]: 1.18 ngequiv/g
Radiolabel recovery [11]: 10.4 ngequiv/g
Radiolabel recovery [12]: 36 ngequiv/g
Radiolabel recovery [13]: 299 ngequiv/g
Radiolabel recovery [14]: 136 ngequiv/g
Radiolabel recovery [15]: 10.8 ngequiv/g
Radiolabel recovery [16]: 2.8 ngequiv/g
Radiolabel recovery [17]: 60.1 ngequiv/ml
Radiolabel recovery [18]: 200 ngequiv/g
Radiolabel recovery [19]: 2.1 ngequiv/g
Drug uptake [20]: Active
Radiolabel recovery [21]: 16.1 ngequiv/ml
Radiolabel recovery [22]: 60.5 ngequiv/ml
Radiolabel recovery [23]: 3.46 ngequiv/g
Radiolabel recovery [24]: 40.8 ngequiv/g
Radiolabel recovery [25]: 14.5 ngequiv/g
Radiolabel recovery [26]: 23.2 ngequiv/g
Radiolabel recovery [27]: 84.1 ngequiv/g
Radiolabel recovery [28]: 25.8 ngequiv/g
Radiolabel recovery [29]: 51.1 ngequiv/g
Radiolabel recovery [30]: 130 ngequiv/g
Radiolabel recovery [31]: 65.6 ngequiv/g
Radiolabel recovery [32]: 8.3 ngequiv/g
Compound: C[C@H]1O[C@@H](O[C@H]2[C@H](O)[C@@H](O)[C@@H](O[14C@H]3[14C@H](O)[14CH2]N[14C@@H]3[14CH2]O)O[C@@H]2CO)[C@H](O)[C@@H](O)[C@@H]1O
